Laboratory results: ChEMBL document CHEMBL4402581, “Monohydrazone Based G-Quadruplex Selective Ligands Induce DNA Damage and Genome Instability in Human Cancer Cells” (J Med Chem, 2020)
Active and inactive are the calls of the source. The rule behind the calls is not given here.

Legend:
Quadruplex DNA [1] = assay: Binding affinity at FAM/TAMRA-tagged parallel Tel21 G4 quadruplex DNA assessed as melting temperature at 2 uM by FRET melting assay (reference value: 55.4 +/- 0.2 degreeC); type: nucleic-acid assay
Procedure, shortened: (§1)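 Dual FAM/TAMRA-labelled oligos (0.2 μM) in 20 mM K phosphate pH 7.0 with 5 mM KCl, annealed 90 °C 5 min, slow-cooled overnight, held 4 °C 24 h. The Tel21 parallel form was annealed at high DNA concentration. Ligand 2 μM. Unlabelled ds12 duplex competitor at 0, 5 or 10 μM final. Tm was read from FRET melting curves.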

Quadruplex DNA [2] = assay: Binding affinity at FAM/TAMRA-tagged parallel Tel21 G4 quadruplex DNA assessed as melting temperature at 2 uM in presence of 50 fold excess duplex DNA by FRET melting assay (reference value: 55.4 +/- 0.2 degreeC); type: nucleic-acid assay; procedure, shortened: as §1
Quadruplex DNA [3] = assay: Binding affinity at FAM/TAMRA-tagged c-Kit2 G4 quadruplex DNA assessed as melting temperature at 2 uM in presence of 50 fold excess duplex DNA by FRET melting assay (reference value: 69.7 +/- 0.3 degreeC); type: nucleic-acid assay; procedure, shortened: as §1
U2OS [4] = assay: Cytotoxicity against human U2OS cells assessed as reduction in cell viability incubated for 1 hr followed by 48 hrs of recovery in drug free medium by MTT assay; type: functional, cell-based
Procedure, shortened: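 Cells grown in DMEM with 10% FBS and 1% glutamine at 37 °C, 5% CO2, and seeded 25 × 10^4 per well. Treatment began 24 h after seeding and lasted 1 or 24 h, followed by 48 h in drug-free medium. MTT was added for 1 h at 37 °C, then DMSO solubilization and absorbance at 595 nm. IC50 came from linear regression; two independent experiments, each in triplicate.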

U2OS [5] = assay: Induction of DNA:RNA hybrid formation in human U2OS cells assessed as increase in R loop formation at 10 uM incubated for 60 mins by S9.6 immunofluorescence microscopy; type: functional, cell-based
Procedure, shortened: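 U2OS cells were treated at 10 μM for 5–60 min, 24 h after seeding, then fixed in cold methanol and permeabilized with acetone. Stained with S9.6 antibody and anti-nucleolin. The nucleolar signal was subtracted from total nuclear S9.6 fluorescence, and values were normalized to the untreated mean; two biological replicates.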

U2OS [6] = assay: Induction of DNA damage in human U2OS cells assessed as increase in gammaH2AX phosphorylation at S139 at 10 uM incubated for 4 hrs by immunofluorescence microscopy; type: functional, cell-based
Procedure, shortened: (§2)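 U2OS cells were treated with 10 μM for 4 h, pre-extracted 3 min with CSK buffer containing 0.5% Triton X-100, and fixed in 2% paraformaldehyde. Co-stained 1 h for 53BP1 and γH2AX, with DAPI counterstain. Foci were counted per nucleus and normalized to the untreated mean, across three biological replicates.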

U2OS [7] = assay: Induction of DNA damage in human U2OS cells assessed as increase in phosphorylated 53BPI foci colocalization with gammaH2AX foci at 10 uM incubated for 4 hrs by immunofluorescence microscopy; type: functional, cell-based; procedure, shortened: as §2
U2OS [8] = assay: Induction of genome instability in human U2OS cells assessed as fold increase in micronuclei formation per 100 cells at 10 uM incubated for 24 hrs by immunofluorescence microscopy relative to control; type: functional
Procedure, shortened: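 U2OS cells were treated for 24 h, fixed in 4% paraformaldehyde, permeabilized with 0.5% Triton X-100, and stained with DAPI. Micronuclei were counted per 100 cells.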

Q: Which results are given for `CC(C)(C)c1cc(/C=N/NC(=N)N)c(O)c(/C=C2/C(=O)Nc3c2ccc2ccccc32)c1.Cl`?
A: Tm (Quadruplex DNA [1]): 68.6 °C; Tm (Quadruplex DNA [2]): 68.1 °C; Tm (Quadruplex DNA [3]): 76.5 °C; IC50 (U2OS [4]): 12.5 µM; Activity (U2OS [5]): Active; Activity (U2OS [6]): Active; Activity (U2OS [7]): Active; fold change (FC) (U2OS [8]): 3
